This note sets out measurements from ChEMBL document CHEMBL4382285, “Discovery of Novel Retigabine Derivatives as Potent KCNQ4 and KCNQ5 Channel Agonists with Improved Specificity” (ACS Med Chem Lett, 2019).

What all share (format): cell-based
In assay [1] the target is Potassium voltage-gated channel subfamily KQT member 2 (Rattus norvegicus) (UniProt O88943). Briefly: Activity at rat KCNQ2 expressed in CHOK1 cells assessed as ratio of amplitude of outward current in presence of test compound to amplitude of outward current in absence of test compound at 10 uM at -10 mV by whole cell patch clamp assay. An outline of the steps:
(§1)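 CHO-K1 cells expressing the channel, whole-cell voltage clamp, compound at 10 μM. Read-out is the outward current ratio I/I0 with and without compound, taken at −10 mV. I/I0 > 1 counts as activation and < 1 as inhibition. More than four cells per compound.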

Assay [2] concerns the target T1, Potassium voltage-gated channel subfamily KQT member 4 (Homo sapiens) (UniProt P56696).
T1 sequence (whole entry): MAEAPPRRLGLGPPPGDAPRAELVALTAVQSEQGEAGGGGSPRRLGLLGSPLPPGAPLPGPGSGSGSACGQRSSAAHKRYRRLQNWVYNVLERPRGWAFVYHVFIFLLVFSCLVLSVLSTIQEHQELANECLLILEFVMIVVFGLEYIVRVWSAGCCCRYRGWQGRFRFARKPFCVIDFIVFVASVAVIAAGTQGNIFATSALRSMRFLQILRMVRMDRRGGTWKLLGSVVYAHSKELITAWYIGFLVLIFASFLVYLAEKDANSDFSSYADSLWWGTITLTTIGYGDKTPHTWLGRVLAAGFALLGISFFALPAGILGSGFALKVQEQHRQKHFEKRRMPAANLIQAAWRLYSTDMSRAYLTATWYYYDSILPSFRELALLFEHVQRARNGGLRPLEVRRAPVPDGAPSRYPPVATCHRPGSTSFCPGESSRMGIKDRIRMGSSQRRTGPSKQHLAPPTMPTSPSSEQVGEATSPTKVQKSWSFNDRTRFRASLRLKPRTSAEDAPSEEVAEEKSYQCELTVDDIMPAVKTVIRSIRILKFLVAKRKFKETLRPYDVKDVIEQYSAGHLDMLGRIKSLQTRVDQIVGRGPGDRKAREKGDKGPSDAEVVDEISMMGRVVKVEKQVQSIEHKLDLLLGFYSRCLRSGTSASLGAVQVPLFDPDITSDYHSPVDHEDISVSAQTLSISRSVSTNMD
Briefly: Activity at human KCNQ4 expressed in CHOK1 cells assessed as ratio of amplitude of outward current in presence of test compound to amplitude of outward current in absence of test compound at 10 uM at -10 mV by whole cell patch clamp assay. An outline of the steps:
as §1

In assay [3] the target is T2, Potassium voltage-gated channel subfamily KQT member 5 (Homo sapiens, UniProt Q9NR82). In words: Activity at human KCNQ5 expressed in CHOK1 cells assessed as ratio of amplitude of outward current in presence of test compound to amplitude of outward current in absence of test compound at 10 uM at -10 mV by whole cell patch clamp assay. An outline of the steps:
as §1

Assay [4] addresses T2, Potassium voltage-gated channel subfamily KQT member 5. Briefly: Agonist activity at human KCNQ5 expressed in CHOK1 cells by whole cell patch clamp assay. An outline of the steps: (§2)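 Concentration–response by whole-cell voltage clamp in CHO-K1 cells transiently expressing the homomeric channel. EC50 and Hill coefficient come from fitting outward currents recorded across the tested concentrations.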

The target of assay [5] is T3, Potassium voltage-gated channel subfamily KQT member 4 (Homo sapiens, UniProt P56696).
T3 sequence (P56696 whole entry): T1 sequence (whole entry)
In words: Agonist activity at human KCNQ4 expressed in CHOK1 cells by whole cell patch clamp assay. An outline of the steps: as §2

Assay [6] addresses T1, Potassium voltage-gated channel subfamily KQT member 4 (Homo sapiens). Briefly: Effect on voltage-dependent activation of human KCNQ4 expressed in CHOK1 cells assessed as negative shift in current activation curve at 10 uM by whole cell patch clamp assay.
Assay [7] has as its target Potassium voltage-gated channel subfamily KQT member 2 (Rattus norvegicus, UniProt O88943). Briefly: Agonist activity at rat KCNQ2 expressed in CHOK1 cells by whole cell patch clamp assay. An outline of the steps:
as §2

In assay [8] the target is Potassium voltage-gated channel subfamily KQT member 2 (Rattus norvegicus) (UniProt O88943). In words: Effect on voltage-dependent activation of rat KCNQ2 expressed in CHOK1 cells assessed as negative shift in current activation curve at 10 uM by whole cell patch clamp assay.
The target is the same in assay [9]. In words: Inhibition of rat KCNQ2 expressed in CHOK1 cells at 10 uM at -10 mV by whole cell patch clamp assay relative to control. An outline of the steps: as §1

T2 sequence (Q9NR82 whole entry): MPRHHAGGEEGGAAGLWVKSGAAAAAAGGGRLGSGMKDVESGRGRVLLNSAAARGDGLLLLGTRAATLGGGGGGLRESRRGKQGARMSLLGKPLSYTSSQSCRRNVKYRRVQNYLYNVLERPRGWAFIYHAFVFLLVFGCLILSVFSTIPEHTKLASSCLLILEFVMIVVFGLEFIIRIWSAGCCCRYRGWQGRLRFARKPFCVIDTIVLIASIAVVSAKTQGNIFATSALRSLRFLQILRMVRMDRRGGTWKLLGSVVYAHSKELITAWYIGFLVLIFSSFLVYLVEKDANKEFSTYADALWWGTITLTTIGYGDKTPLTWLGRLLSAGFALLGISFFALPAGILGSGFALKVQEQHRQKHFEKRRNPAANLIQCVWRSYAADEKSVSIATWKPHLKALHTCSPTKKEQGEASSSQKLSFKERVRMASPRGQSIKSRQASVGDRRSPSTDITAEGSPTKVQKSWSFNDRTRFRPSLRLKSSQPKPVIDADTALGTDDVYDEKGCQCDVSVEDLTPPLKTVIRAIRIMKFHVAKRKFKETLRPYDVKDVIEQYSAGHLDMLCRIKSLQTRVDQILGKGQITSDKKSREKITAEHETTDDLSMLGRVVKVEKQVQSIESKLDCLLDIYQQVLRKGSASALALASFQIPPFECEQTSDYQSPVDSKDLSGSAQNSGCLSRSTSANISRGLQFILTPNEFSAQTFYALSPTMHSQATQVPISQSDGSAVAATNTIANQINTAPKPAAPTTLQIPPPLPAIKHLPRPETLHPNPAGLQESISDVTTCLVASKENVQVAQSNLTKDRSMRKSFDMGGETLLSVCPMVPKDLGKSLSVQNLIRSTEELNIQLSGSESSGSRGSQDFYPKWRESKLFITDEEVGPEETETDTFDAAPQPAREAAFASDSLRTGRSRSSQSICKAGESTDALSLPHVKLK
Sequence of Potassium voltage-gated channel subfamily KQT member 2 (Rattus norvegicus) (O88943 whole entry): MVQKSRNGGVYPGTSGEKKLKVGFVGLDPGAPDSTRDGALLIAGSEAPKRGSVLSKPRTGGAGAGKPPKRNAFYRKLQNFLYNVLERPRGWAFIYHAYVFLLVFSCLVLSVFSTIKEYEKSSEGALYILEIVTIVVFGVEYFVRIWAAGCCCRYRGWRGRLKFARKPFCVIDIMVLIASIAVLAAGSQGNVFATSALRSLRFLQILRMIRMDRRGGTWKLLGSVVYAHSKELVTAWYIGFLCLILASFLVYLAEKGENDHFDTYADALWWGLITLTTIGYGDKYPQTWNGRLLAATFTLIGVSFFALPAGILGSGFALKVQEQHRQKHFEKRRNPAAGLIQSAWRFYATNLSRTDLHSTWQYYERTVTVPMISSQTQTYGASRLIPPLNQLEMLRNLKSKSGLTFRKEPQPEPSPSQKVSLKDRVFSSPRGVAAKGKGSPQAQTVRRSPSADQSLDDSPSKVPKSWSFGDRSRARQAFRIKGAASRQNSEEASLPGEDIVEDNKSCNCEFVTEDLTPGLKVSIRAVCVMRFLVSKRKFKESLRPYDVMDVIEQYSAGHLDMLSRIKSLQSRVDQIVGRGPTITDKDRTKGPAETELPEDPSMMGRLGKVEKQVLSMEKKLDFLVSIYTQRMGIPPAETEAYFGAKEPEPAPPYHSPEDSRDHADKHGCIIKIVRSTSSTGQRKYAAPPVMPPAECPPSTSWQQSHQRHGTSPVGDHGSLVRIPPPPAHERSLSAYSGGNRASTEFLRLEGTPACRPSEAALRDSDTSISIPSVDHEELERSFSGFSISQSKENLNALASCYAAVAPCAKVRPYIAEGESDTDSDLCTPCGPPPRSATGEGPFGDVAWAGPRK
Sequence of Potassium voltage-gated channel subfamily KQT member 2 (O88943 whole entry): as above

Turning to `C#CCN(Cc1ccc(F)cc1)c1ccc(NC(=O)OCC)c(NC(=O)OCC(C)C)c1`, the Ratio in assay [1] worked out at 1.04; in assay [2], 5.19; in assay [3] it was 4.84.

Consider `C#CCN(Cc1ccc(F)cc1)c1ccc(NC(=O)OCC(C)C)c(NC(=O)OCC(C)C)c1`, for which the values for the Ratio in assay [1], in [2] and in [3] were 0.83, 1.52 and 1.73, respectively.

As for `CCOC(=O)Nc1ccc(NCc2ccc(F)cc2)cc1N` [EZOGABINE], the Ratio in [1] is 1.6. Besides, the 50% effective concentration (EC50) in [4] stood at 3450 nM; in assay [5], 5900 nM; in [7], 2170 nM. For the same compound, the Activity in assay [6] and in [8] was 20 to 30 mV throughout.

Regarding `CCOC(=O)Nc1ccc(N(CC=C(C)C)Cc2ccc(F)cc2)cc1NC(=O)OCC`, the results for the Ratio in [1], in [2] and in assay [3] were 0.66, 3.63 and 1.37, respectively.

On to `C#CCN(Cc1ccc(F)cc1)c1ccc(NC(=O)OC(C)(C)C)c(NC(=O)OCC)c1`, for which the Ratio was 1.07 in assay [1], 7.71 in [2] and 4.59 in [3]. Moreover, the concentration for a half-maximal effect (EC50) in [4] is 1370 nM; in [5], 1420 nM; in [7], above 30000 nM.

As for `C#CCN(Cc1ccc(F)cc1)c1ccc(NC(=O)OCCC)c(NC(=O)OCCC)c1`, the Ratio amounted to 0.78 in assay [1], 2.58 in [2] and 2.75 in assay [3].

In the case of `C#CCN(Cc1ccc(F)cc1)c1ccc(NC(=O)OCC)c(NC(=O)OCCC)c1`, the figures for the Ratio in assay [1], in [2] and in [3] were 1.07, 3.95 and 5.81, respectively.

For the compound `C#CCN(Cc1ccc(F)cc1)c1ccc(NC(=O)OC2CC2)c(NC(=O)OC2CC2)c1`, the Ratio amounted to 0.64 in assay [1], 1.51 in assay [2] and 2.55 in assay [3].

As to `C/C=C/CN(Cc1ccc(F)cc1)c1ccc(NC(=O)OCC)c(NC(=O)OCC)c1`, the values for the Ratio in assay [1], in assay [2] and in assay [3] were 0.87, 1.85 and 1.36, respectively.

For the compound `C#CCN(Cc1ccc(F)cc1)c1ccc(NC(=O)OCC)c(NC(=O)OC)c1`, the values for the Ratio in assay [1], in assay [2] and in assay [3] were 0.61, 2.56 and 3.34, respectively.

As for `C/C=C(\C)CN(Cc1ccc(F)cc1)c1ccc(NC(=O)OCC)c(NC(=O)OCC)c1`, the Ratio in assay [1] turned out to be 0.85; in [2] it was 2.36; in assay [3], 1.28.

`CCOC(=O)Nc1ccc(N(CC2=CCCCC2)Cc2ccc(F)cc2)cc1NC(=O)OCC`: the Ratio in assay [1] stood at 1.19; in assay [2], 1.49; in assay [3], 1.05.

Regarding `C#CCN(Cc1ccc(F)cc1)c1ccc(NC(=O)OCCCC)c(NC(=O)OCCCC)c1`, the Ratio turned out to be 0.77 in [1], 2.75 in [2] and 4.13 in assay [3].

In the case of `C#CCN(Cc1ccc(F)cc1)c1ccc(NC(=O)OC(C)C)c(NC(=O)OC(C)C)c1`, the Ratio in assay [1] turned out to be 0.35; in assay [2], 1.33; in assay [3], 3.11.

In the case of `C#CCN(Cc1ccc(F)cc1)c1ccc(NC(=O)OCC)c(NC(=O)OCC=C)c1`, the Ratio was determined as 0.96 in assay [1], 3.68 in assay [2] and 4.67 in [3].

With `C#CCN(Cc1ccc(F)cc1)c1ccc(NC(=O)OCC)c(NC(=O)OC(C)C)c1`, the Ratio in assay [1] came out at 0.94; in assay [2], 5.01; in [3], 5.71.

In the case of `C#CCN(Cc1ccc(F)cc1)c1ccc(NC(=O)OCC=C)c(NC(=O)OCC=C)c1`, the Ratio in assay [1] is 0.67; in assay [2] it was 2.21; in assay [3], 5.26.

On to `C#CCN(Cc1ccc(F)cc1)c1ccc(NC(=O)OC2CCCC2)c(NC(=O)OC2CCCC2)c1`, for which the Ratio in assay [1] was found to be 0.21; in assay [2] it was 0.88; in assay [3] it was 1.25.

For the compound `C#CCN(Cc1ccc(F)cc1)c1ccc(NC(=O)Oc2ccccc2)c(NC(=O)Oc2ccccc2)c1`, the Ratio came to 0.91 in assay [1], 1.22 in assay [2] and 1.16 in assay [3].

With `C=CCN(Cc1ccc(F)cc1)c1ccc(NC(=O)OCC)c(NC(=O)OCC)c1`, the Ratio in [1] was 0.3; in assay [3] it was 1.49. For the same compound, the inhibition in [9] was 70%.

With `C#CCN(Cc1ccc(F)cc1)c1ccc(NC(=O)OCC)c(NC(=O)OCCCC)c1`, the Ratio in [1] was 1.06; in assay [2], 4.16; in [3] it was 3.62.

For the compound `C#CCN(Cc1ccc(F)cc1)c1ccc(NC(=O)OCc2ccccc2)c(NC(=O)OCc2ccccc2)c1`, the results for the Ratio in assay [1], in assay [2] and in assay [3] were 1.25, 3.02 and 3.57, respectively.

Turning to `C#CCN(Cc1ccc(F)cc1)c1ccc(NC(=O)OC)c(NC(=O)OC)c1`, the Ratio was found to be 1.37 in [1], 4.77 in assay [2] and 2.89 in assay [3].

As to `C#CCN(Cc1ccc(F)cc1)c1ccc(NC(=O)OC(C)(C)C)c(NC(=O)OC(C)(C)C)c1`, the Ratio in [1] came to 1; in assay [2], 3.05; in [3] it was 5.32. For the same compound, the EC50 in assay [4] was 2430 nM; in [5] it was 2030 nM; in [7] it was above 30000 nM.

On to `CCOC(=O)Nc1ccc(N(CC#Cc2ccccc2)Cc2ccc(F)cc2)cc1NC(=O)OCC`, for which the Ratio in [1] was 1.26; in [2], 1.54; in assay [3], 1.13.

As for `C#CCN(Cc1ccc(F)cc1)c1ccc(NC(=O)OCC)c(NC(=O)OCc2ccccc2)c1`, the Ratio in [1] is 0.97; in assay [2], 1.27; in assay [3], 2.57.

For the compound `C#CCN(Cc1ccc(F)cc1)c1ccc(NC(=O)OC2CCC2)c(NC(=O)OC2CCC2)c1`, the values for the Ratio in [1], in assay [2] and in [3] were 0.26, 1.21 and 1.33, respectively.
